Data reported in ChEMBL document CHEMBL1136274 (Bioorg Med Chem Lett, 2003).

Experiments:
[1] = target: T1, Sphingosine 1-phosphate receptor 2 (Homo sapiens, UniProt O95136); assay: In vitro binding affinity towards human Sphingosine 1-phosphate receptor 2 expressed in HEK293T cells using [gamma-35S]-GTP as radioligand; Not active; format: cell-based; conditions: hek-293t
[2] = target: T2, Sphingosine 1-phosphate receptor 4 (Homo sapiens, UniProt O95977); assay: In vitro binding affinity towards human Sphingosine 1-phosphate receptor 4 expressed in HEK293T cells using [gamma-35S]-GTP as radioligand; format: cell-based, HEK-293T
T2 sequence (O95977 whole entry): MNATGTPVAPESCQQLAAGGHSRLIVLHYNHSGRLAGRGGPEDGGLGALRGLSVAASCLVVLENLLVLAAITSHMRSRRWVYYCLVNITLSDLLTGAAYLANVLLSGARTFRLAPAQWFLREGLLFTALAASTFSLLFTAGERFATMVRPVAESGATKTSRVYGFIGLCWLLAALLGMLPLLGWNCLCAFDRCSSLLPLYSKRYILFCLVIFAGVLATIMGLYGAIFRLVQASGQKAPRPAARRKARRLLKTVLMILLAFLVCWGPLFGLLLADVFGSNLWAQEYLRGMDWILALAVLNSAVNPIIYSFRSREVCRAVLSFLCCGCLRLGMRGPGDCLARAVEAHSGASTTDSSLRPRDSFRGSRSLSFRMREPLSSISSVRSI

[3] = target: T3, Sphingosine 1-phosphate receptor 1 (Homo sapiens, UniProt P21453); assay: In vitro binding affinity towards human Sphingosine 1-phosphate receptor 1 expressed in HEK293T cells using [gamma-35S]-GTP as radioligand; format: cell-based, HEK-293T
[4] = target: T4, Sphingosine 1-phosphate receptor 3 (Homo sapiens, UniProt Q99500); assay: In vitro binding affinity towards human Sphingosine 1-phosphate receptor 3 expressed in HEK293T cells using [gamma-35S]-GTP as radioligand; Not active; format: cell-based; conditions: hek-293t
[5] = target: Sphingosine 1-phosphate receptor 5 (Homo sapiens, UniProt Q9H228); assay: In vitro binding affinity towards human Sphingosine 1-phosphate receptor 5 expressed in HEK293T cells using [gamma-35S]-GTP as radioligand; format: cell-based, HEK-293T
[6] = target: T1, Sphingosine 1-phosphate receptor 2; assay: In vitro binding affinity towards human Sphingosine 1-phosphate receptor 2 expressed in HEK293T cells using [gamma-35S]-GTP as radioligand; format: cell-based, HEK-293T
[7] = target: T4, Sphingosine 1-phosphate receptor 3; assay: In vitro binding affinity towards human Sphingosine 1-phosphate receptor 3 expressed in HEK293T cells using [gamma-35S]-GTP as radioligand; format: cell-based, HEK-293T
[8] = target: T2, Sphingosine 1-phosphate receptor 4; assay: In vitro binding affinity towards human Sphingosine 1-phosphate receptor 4 expressed in HEK293T cells using [gamma-35S]-GTP as radioligand (Experiment 2); format: cell-based, HEK-293T
In short: (§1)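 Membranes were incubated with test lipid in pH 7.5 buffer (HEPES 50 mM, NaCl 100 mM, MgCl2 5 mM) containing saponin, GDP and 0.1 nM [γ-35S]GTP for 30 min at 30 °C. Bound label was separated by GF/C filtration and counted by scintillation. EC50 is the mean of three experiments.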

[9] = target: T4, Sphingosine 1-phosphate receptor 3; assay: In vitro binding affinity towards human Sphingosine 1-phosphate receptor 3 expressed in HEK293T cells using [gamma-35S]-GTP as radioligand (Experiment 2); format: cell-based, HEK-293T; in short: as §1
[10] = target: T3, Sphingosine 1-phosphate receptor 1; assay: In vitro binding affinity towards human Sphingosine 1-phosphate receptor 1 expressed in HEK293T cells using [gamma-35S]-GTP as radioligand. (Experiment 2); format: cell-based, HEK-293T; in short: as §1
[11] = target: T4, Sphingosine 1-phosphate receptor 3; assay: In vitro binding affinity towards human S1P3 receptor expressed in HEK293T cells using [gamma-35S]-GTP as radioligand; format: cell-based, HEK-293T

T4 sequence (Q99500 whole entry): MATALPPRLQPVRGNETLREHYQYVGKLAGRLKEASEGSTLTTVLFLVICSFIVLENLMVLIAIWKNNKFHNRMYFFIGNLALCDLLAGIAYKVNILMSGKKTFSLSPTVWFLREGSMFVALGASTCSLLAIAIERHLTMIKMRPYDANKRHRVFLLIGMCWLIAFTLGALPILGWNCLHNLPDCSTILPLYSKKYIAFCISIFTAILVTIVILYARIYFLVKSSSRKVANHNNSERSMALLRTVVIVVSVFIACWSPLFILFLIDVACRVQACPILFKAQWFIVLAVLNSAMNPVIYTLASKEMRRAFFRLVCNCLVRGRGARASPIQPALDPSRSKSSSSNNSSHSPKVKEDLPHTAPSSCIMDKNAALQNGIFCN
Sphingosine 1-phosphate receptor 5, sequence (Q9H228 whole entry): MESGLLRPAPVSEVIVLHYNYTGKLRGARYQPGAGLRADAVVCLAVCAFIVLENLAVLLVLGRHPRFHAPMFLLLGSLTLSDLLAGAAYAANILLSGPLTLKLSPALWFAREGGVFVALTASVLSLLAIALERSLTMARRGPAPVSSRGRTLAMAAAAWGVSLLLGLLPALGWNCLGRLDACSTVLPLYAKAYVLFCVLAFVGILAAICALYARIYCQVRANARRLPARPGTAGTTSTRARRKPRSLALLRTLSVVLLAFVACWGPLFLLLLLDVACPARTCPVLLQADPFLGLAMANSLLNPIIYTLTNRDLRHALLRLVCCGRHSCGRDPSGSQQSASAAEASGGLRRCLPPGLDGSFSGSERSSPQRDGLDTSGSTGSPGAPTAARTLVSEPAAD
T3 sequence (P21453 whole entry): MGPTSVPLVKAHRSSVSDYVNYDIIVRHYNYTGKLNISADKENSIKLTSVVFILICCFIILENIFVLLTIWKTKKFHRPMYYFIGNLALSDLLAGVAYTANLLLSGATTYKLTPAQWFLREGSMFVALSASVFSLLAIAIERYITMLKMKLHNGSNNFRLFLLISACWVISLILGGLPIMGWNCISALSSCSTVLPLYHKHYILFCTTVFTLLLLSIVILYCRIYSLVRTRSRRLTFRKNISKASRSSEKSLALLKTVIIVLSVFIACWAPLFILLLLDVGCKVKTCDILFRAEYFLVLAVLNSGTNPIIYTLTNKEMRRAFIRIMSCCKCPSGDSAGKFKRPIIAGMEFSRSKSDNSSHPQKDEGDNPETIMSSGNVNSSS
T1 sequence (O95136 whole entry): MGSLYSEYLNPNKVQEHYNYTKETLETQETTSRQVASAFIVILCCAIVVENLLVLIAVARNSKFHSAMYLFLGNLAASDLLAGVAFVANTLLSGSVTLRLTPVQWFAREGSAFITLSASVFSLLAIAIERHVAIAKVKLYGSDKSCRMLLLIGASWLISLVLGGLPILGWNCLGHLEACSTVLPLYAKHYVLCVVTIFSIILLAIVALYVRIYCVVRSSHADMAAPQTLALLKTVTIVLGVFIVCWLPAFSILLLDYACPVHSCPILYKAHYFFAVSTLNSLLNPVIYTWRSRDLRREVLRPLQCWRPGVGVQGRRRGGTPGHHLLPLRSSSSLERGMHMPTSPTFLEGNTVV

| SMILES | EC50 [1] | EC50 [2] [nM] | EC50 [3] [nM] | EC50 [5] [nM] | EC50 [7] [nM] | also measured |
| --- | --- | --- | --- | --- | --- | --- |
| CCCCCCc1ccc(NC(=O)[C@@H](N)COP(=O)(O)O)cc1.O=C(O)C(F)(F)F | Not Active | 1500 | 550 | 55 |  | EC50 [4]: Not Active |
| CCCCCCCCCCCCCCCCNC(=O)[C@@H](N)COP(=O)(O)O |  |  |  |  |  | EC50 [6]: > 5000 nM |
| CCCCCCCCCCCCC/C=C/[C@@H](O)[C@@H](N)COP(=O)(O)O |  |  |  |  |  | EC50 [8]: 270 nM; EC50 [9]: 8.7 nM; EC50 [10]: 4.5 nM |
| CCCCCCCCCCCCc1ccc(NC(=O)[C@H](N)COP(=O)(O)O)cc1.O=C(O)C(F)(F)F | Not Active | 1400 | 130 | 160 | 740 |  |
| CCCCCCCCCCCCCCNC(=O)[C@H](N)COP(=O)(O)O |  |  |  | > 5000 |  |  |
| CCCCCCCCc1ccc(NC(=O)[C@@H](N)COP(=O)(O)O)cc1.O=C(O)C(F)(F)F | Not Active |  | 82 |  |  | EC50 [11]: 1500 nM |

Further lines, with some results ahead:

| EC50 [1] | EC50 [2] [nM] | EC50 [3] [nM] | EC50 [5] [nM] | EC50 [7] [nM] | SMILES | also measured |
| --- | --- | --- | --- | --- | --- | --- |
| Not Active | 880 | 260 | 43 |  | CCCCCCc1ccc(NC(=O)[C@H](N)COP(=O)(O)O)cc1.O=C(O)C(F)(F)F | EC50 [4]: Not Active |
|  |  | 397 | 1610 | 862 | CCCCCCCCCCCCCCNC(=O)[C@@H](N)COP(=O)(O)O | EC50 [6]: 2680 nM |
| Not Active |  | 58 |  | 450 | CCCCCCCCc1ccc(NC(=O)[C@H](N)COP(=O)(O)O)cc1.O=C(O)C(F)(F)F |  |
| Not Active | 450 | 8.6 | 41 | 89 | CCCCCCCCCCc1ccc(NC(=O)[C@H](N)COP(=O)(O)O)cc1.O=C(O)C(F)(F)F |  |
